# Results: ChEMBL document CHEMBL3271970, “Radiopharmaceuticals. 16. Halogenated dopamine analogs. Synthesis and radiolabeling of 6-iododopamine and tissue distribution studies in animals” (J Med Chem, 1976)
# Experiments:
# Kidney [1] = test: Biodistribution in kidney of rat assessed per organ at 3.6 x 10^-8 mol, iv measured after 5 mins; format: ADME, organism-based; conditions: in vivo
# How it was run: (§1)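 [131I]-6-iododopamine in water or saline, used within 30 min of preparation. Injected iv at 3.6 × 10^-8 mol/rat. Rats killed by ether overdose at 5, 30 or 60 min, or at 2, 4 or 24 h. Tissue radioactivity expressed as % dose/organ, mean ± SD of four rats.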
# Kidney [2] = test: Biodistribution in kidney of rat assessed per organ at 3.6 x 10^-8 mol, iv measured after 24 hrs; format: ADME, organism-based; conditions: in vivo; how it was run: as §1
# Mus musculus [3] = test: Biodistribution in adrenal gland of mouse assessed per organ at 8 to 11 x 10^-8 mol, iv measured after 120 mins; format: ADME, organism-based; conditions: in vivo, 2 h
# How it was run: (§2)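 [131I]- or [123I]-6-iododopamine in water or saline, used within 30 min of preparation. Injected iv at 8-11 × 10^-8 mol/mouse. Mice killed by ether overdose at 5-240 min; 3-10 mice per time point. Tissue radioactivity expressed as % dose/organ ± SD.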
# Rattus norvegicus [4] = test: Biodistribution in thyroid gland of rat assessed per organ at 3.6 x 10^-8 mol, iv measured after 2 hrs; format: ADME, organism-based; conditions: in vivo
# How it was run: (§3)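 [131I]-labelled tracer in water or saline, injected within 30 min of preparation. Rats given 3.6 × 10^-8 mol/rat iv, killed by ether overdose at each time point. Organs excised and radioactivity counted as % dose/organ, mean ± SD of four rats.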
# Liver [5] = test: Biodistribution in liver of mongrel dog assessed per organ at 1.29 x 10^-6 mol, iv measured after 2 hrs; format: ADME, organism-based, Canis lupus familiaris; conditions: in vivo
# How it was run: (§4)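 Radioiodinated ([123I] or [131I]) 6-iododopamine in water or saline, used within 30 min of preparation. Given iv at 1.29 × 10^-6 mol/dog; one dog per time point, killed at 2 or 24 h. Large organs counted as three samples and averaged; adrenals and thyroid taken intact and counted. Expressed as % dose/organ.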
# Liver [6] = test: Biodistribution in liver of rat assessed per organ at 3.6 x 10^-8 mol, iv measured after 2 hrs; format: ADME, organism-based; conditions: in vivo; how it was run: as §3
# Adrenal medulla [7] = test: Biodistribution in adrenal medulla of rat assessed per organ at 3.6 x 10^-8 mol, iv measured after 4 hrs; format: ADME, organism-based; conditions: in vivo; how it was run: as §1
# Mus musculus [8] = test: Biodistribution in thyroid gland of mouse assessed per organ at 8 to 11 x 10^-8 mol, iv measured after 5 mins; format: ADME, organism-based; conditions: in vivo
# How it was run: (§5)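 Tracer labelled with either 123I or 131I, in water or saline, used within 30 min of preparation. Mice dosed iv at 8-11 × 10^-8 mol/mouse and killed by ether overdose. Organs counted as % dose/organ ± SD, n = 3-10 mice per time point.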
# [9] = Biodistribution in thyroid gland of mongrel dog assessed per organ at 1.29 x 10^-6 mol, iv measured after 2 hrs; format: ADME, organism-based, Canis lupus familiaris; conditions: in vivo
# How it was run: (§6)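 Radioiodine-labelled tracer given at 1.29 × 10^-6 mol/dog. One dog per time point, killed at 2 or 24 h. Thyroids and other small organs were taken intact and counted. Large organs were sampled three times and averaged. Result given as % dose/organ.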
# Rattus norvegicus [10] = test: Biodistribution in adrenal cortex of rat assessed per organ at 3.6 x 10^-8 mol, iv measured after 5 mins; format: ADME, organism-based; conditions: in vivo; how it was run: as §1
# Kidney [11] = test: Biodistribution in kidney of rat assessed per organ at 3.6 x 10^-8 mol, iv measured after 2 hrs; format: ADME, organism-based; conditions: in vivo; how it was run: as §1
# Mus musculus [12] = test: Biodistribution in thyroid gland of mouse assessed per organ at 8 to 11 x 10^-8 mol, iv measured after 120 mins; format: ADME, organism-based; conditions: in vivo, 2 h; how it was run: as §5
# Liver [13] = test: Biodistribution in liver of mouse assessed per organ at 8 to 11 x 10^-8 mol, iv measured after 120 mins; format: ADME, organism-based; conditions: in vivo, 2 h; how it was run: as §2
# Adrenal medulla [14] = test: Biodistribution in adrenal medulla of rat assessed per organ at 3.6 x 10^-8 mol, iv measured after 2 hrs; format: ADME, organism-based; conditions: in vivo; how it was run: as §1
# Adrenal medulla [15] = test: Biodistribution in adrenal medulla of rat assessed per organ at 3.6 x 10^-8 mol, iv measured after 5 mins; format: ADME, organism-based; conditions: in vivo; how it was run: as §1
# Liver [16] = test: Biodistribution in liver of rat assessed per organ at 3.6 x 10^-8 mol, iv measured after 4 hrs; format: ADME, organism-based; conditions: in vivo; how it was run: as §3
# [17] = Biodistribution in adrenal cortex of mongrel dog assessed per organ at 1.29 x 10^-6 mol, iv measured after 24 hrs; format: ADME, organism-based, Canis lupus familiaris; conditions: in vivo; how it was run: as §4
# Rattus norvegicus [18] = test: Biodistribution in adrenal cortex of rat assessed per organ at 3.6 x 10^-8 mol, iv measured after 30 mins; format: ADME, organism-based; conditions: in vivo, 0.5 h; how it was run: as §1
# [19] = Biodistribution in adrenal cortex of mongrel dog assessed per organ at 1.29 x 10^-6 mol, iv measured after 2 hrs; format: ADME, organism-based, Canis lupus familiaris; conditions: in vivo; how it was run: as §4
# Blood [20] = test: Biodistribution in blood of rat at 3.6 x 10^-8 mol, iv measured after 24 hrs; format: ADME, organism-based; conditions: in vivo
# How it was run: (§7)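 [131I]-6-iododopamine in water or saline, used within 30 min of preparation. Injected iv at 3.6 × 10^-8 mol/rat. Rats killed by ether overdose at 5 min to 24 h. Blood radioactivity expressed as % dose/g, mean ± SD of four rats.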
# Mus musculus [21] = test: Biodistribution in thyroid gland of mouse assessed per organ at 8 to 11 x 10^-8 mol, iv measured after 30 mins; format: ADME, organism-based; conditions: in vivo, 0.5 h; how it was run: as §5
# Liver [22] = test: Biodistribution in liver of mouse assessed per organ at 8 to 11 x 10^-8 mol, iv measured after 5 mins; format: ADME, organism-based; conditions: in vivo; how it was run: as §2
# Liver [23] = test: Biodistribution in liver of mouse assessed per organ at 8 to 11 x 10^-8 mol, iv measured after 15 mins; format: ADME, organism-based; conditions: in vivo, 0.25 h; how it was run: as §2
# Mus musculus [24] = test: Biodistribution in adrenal gland of mouse assessed per organ at 8 to 11 x 10^-8 mol, iv measured after 15 mins; format: ADME, organism-based; conditions: in vivo, 0.25 h; how it was run: as §2
# Liver [25] = test: Biodistribution in liver of rat assessed per organ at 3.6 x 10^-8 mol, iv measured after 5 mins; format: ADME, organism-based; conditions: in vivo; how it was run: as §3
# [26] = Biodistribution in thyroid gland of mongrel dog assessed per organ at 1.29 x 10^-6 mol, iv measured after 24 hrs; format: ADME, organism-based, Canis lupus familiaris; conditions: in vivo; how it was run: as §6
# Adrenal medulla [27] = test: Biodistribution in adrenal medulla of rat assessed per organ at 3.6 x 10^-8 mol, iv measured after 60 mins; format: ADME, organism-based; conditions: in vivo, 1 h; how it was run: as §1
# Blood [28] = test: Biodistribution in blood of rat at 3.6 x 10^-8 mol, iv measured after 30 mins; format: ADME, organism-based; conditions: in vivo, 0.5 h; how it was run: as §7
# Mus musculus [29] = test: Biodistribution in thyroid gland of mouse assessed per organ at 8 to 11 x 10^-8 mol, iv measured after 15 mins; format: ADME, organism-based; conditions: in vivo, 0.25 h; how it was run: as §5
# Adrenal medulla [30] = test: Biodistribution in adrenal medulla of rat assessed per organ at 3.6 x 10^-8 mol, iv measured after 30 mins; format: ADME, organism-based; conditions: in vivo, 0.5 h; how it was run: as §1
# Rattus norvegicus [31] = test: Biodistribution in adrenal cortex of rat assessed per organ at 3.6 x 10^-8 mol, iv measured after 60 mins; format: ADME, organism-based; conditions: in vivo, 1 h; how it was run: as §1
# Liver [32] = test: Biodistribution in liver of mouse assessed per organ at 8 to 11 x 10^-8 mol, iv measured after 240 mins; format: ADME, organism-based; conditions: in vivo, 4 h; how it was run: as §2
# Kidney [33] = test: Biodistribution in kidney of mouse assessed per organ at 8 to 11 x 10^-8 mol, iv measured after 5 mins; format: ADME, organism-based; conditions: in vivo; how it was run: as §2
# Liver [34] = test: Biodistribution in liver of mongrel dog assessed per organ at 1.29 x 10^-6 mol, iv measured after 24 hrs; format: ADME, organism-based, Canis lupus familiaris; conditions: in vivo; how it was run: as §4
# Kidney [35] = test: Biodistribution in kidney of rat assessed per organ at 3.6 x 10^-8 mol, iv measured after 60 mins; format: ADME, organism-based; conditions: in vivo, 1 h; how it was run: as §1
# Adrenal medulla [36] = test: Biodistribution in adrenal medulla of rat assessed per organ at 3.6 x 10^-8 mol, iv measured after 24 hrs; format: ADME, organism-based; conditions: in vivo; how it was run: as §1
# Kidney [37] = test: Biodistribution in kidney of mouse assessed per organ at 8 to 11 x 10^-8 mol, iv measured after 240 mins; format: ADME, organism-based; conditions: in vivo, 4 h; how it was run: as §2
structure (smiles),measurement,setting,value
Br.NCCc1cc(O)c(O)cc1[131I],Drug uptake,Kidney [1],3.55 %ID
same,Drug uptake,Kidney [2],0.024 %ID
same,Drug uptake,Mus musculus [3],0.02 %ID
same,Drug uptake,Rattus norvegicus [4],0.183 %ID
same,Drug uptake,Liver [5],2.24 %ID
same,Drug uptake,Liver [6],0.33 %ID
same,Drug uptake,Adrenal medulla [7],0.0047 %ID
same,Drug uptake,Mus musculus [8],0.094 %ID
same,Drug uptake,[9],0.026 %ID
same,Drug uptake,Rattus norvegicus [10],0.0098 %ID
same,Drug uptake,Kidney [11],0.168 %ID
same,Drug uptake,Mus musculus [12],0.176 %ID
same,Drug uptake,Liver [13],0.84 %ID
same,Drug uptake,Adrenal medulla [14],0.0035 %ID
same,Drug uptake,Adrenal medulla [15],0.0247 %ID
same,Drug uptake,Liver [16],0.265 %ID
same,Drug uptake,[17],0.0104 %ID
same,Drug uptake,Rattus norvegicus [18],0.0062 %ID
same,Drug uptake,[19],0.0092 %ID
same,Drug uptake,Blood [20],0.0062 %ID
same,Drug uptake,Mus musculus [21],0.084 %ID
same,Drug uptake,Liver [22],7.1 %ID
same,Drug uptake,Liver [23],3.64 %ID
same,Drug uptake,Mus musculus [24],0.015 %ID
same,Drug uptake,Liver [25],4.58 %ID
same,Drug uptake,[26],0.48 %ID
same,Drug uptake,Adrenal medulla [27],0.0038 %ID
same,Drug uptake,Blood [28],0.48 %ID
same,Drug uptake,Mus musculus [29],0.067 %ID
same,Drug uptake,Adrenal medulla [30],0.0138 %ID
same,Drug uptake,Rattus norvegicus [31],0.007 %ID
same,Drug uptake,Liver [32],0.94 %ID
same,Drug uptake,Kidney [33],8.03 %ID
same,Drug uptake,Liver [34],0.48 %ID
same,Drug uptake,Kidney [35],0.72 %ID
same,Drug uptake,Adrenal medulla [36],0.0021 %ID
same,Drug uptake,Kidney [37],0.79 %ID
